Source: publication PMC4029506 (Bioorganic & medicinal chemistry, 2014)
One block for each compound: values may come before it.

Key:
FAAH = conditions: cited from earlier work
P450 3A4 = conditions: cited from earlier work
[1] = previously observed; cited from earlier work
P450 2D6 = conditions: cited from earlier work
vanilloid receptors = conditions: cited from earlier work
P450 2C9 = conditions: cited from earlier work
[2] = system: human ether-a-go-go related gene (hERG); conditions: cited from earlier work
cannabinoid CB2 receptor = conditions: cited from earlier work
cannabinoid CB1 receptor = conditions: cited from earlier work
Hemiketal / hydrate = type: physicochemical; conditions: for hydrate (gem diol) formation at 24 h: 7% D2O–DMSO-d6, 24 h; for hydrate (gem diol) formation initially: 7% D2O–DMSO-d6, initially; for hemiketal formation: in CD3OD
[3] = biological target: T1, purified recombinant rat FAAH (rFAAH) (Rattus norvegicus, UniProt P97612); test: FAAH enzyme inhibition assay; type: biochemical; conditions: for fold loss in activity / fold less potent than 3 against FAAH: relative to 3
T1 sequence (P97612 30-579 limits assumed): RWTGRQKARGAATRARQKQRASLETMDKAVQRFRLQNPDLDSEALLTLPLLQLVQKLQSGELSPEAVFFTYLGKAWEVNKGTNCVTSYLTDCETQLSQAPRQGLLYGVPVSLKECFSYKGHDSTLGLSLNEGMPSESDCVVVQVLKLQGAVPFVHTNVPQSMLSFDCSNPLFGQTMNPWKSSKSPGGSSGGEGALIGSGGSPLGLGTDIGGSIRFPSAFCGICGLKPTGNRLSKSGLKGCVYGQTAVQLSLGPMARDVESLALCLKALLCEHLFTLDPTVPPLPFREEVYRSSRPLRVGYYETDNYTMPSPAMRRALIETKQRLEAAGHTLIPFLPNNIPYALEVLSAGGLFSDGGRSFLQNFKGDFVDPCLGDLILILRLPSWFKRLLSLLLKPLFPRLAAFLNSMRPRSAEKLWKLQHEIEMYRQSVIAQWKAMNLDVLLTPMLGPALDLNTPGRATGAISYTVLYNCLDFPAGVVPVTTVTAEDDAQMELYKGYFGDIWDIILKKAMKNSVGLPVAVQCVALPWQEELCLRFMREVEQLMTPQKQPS

[4] = Racemization after dissolution in a variety of solvents; type: physicochemical; conditions: 5% Et3N in EtOAc
[5] = Epimerization in assay buffer without enzyme, monitored by chiral HPLC; type: physicochemical; conditions: assay buffer pH 9.1, without enzyme, 30 min
How it was run: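 Test compound dissolved in DMSO and added to assay buffer (pH 9.1) with no enzyme. Enantiopurity was followed by chiral HPLC over a 30 min exposure. Loss of enantiomeric excess is reported as percent change.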

[6] = system: serine hydrolases in the mouse brain proteome including KIAA1363, MAGL, and ABHD6; test: Activity-based protein profile; type: biochemical; conditions: both enantiomers; mouse brain proteome 1 mg/mL, FP-rhodamine 100 nM, 10 nM to 100 μM

Structure (SMILES): O=C(CCCCCCc1ccccc1)c1ncc(-c2ccccn2)o1 [compound 2]
antinociception in FAAH knockout mice (FAAH; FAAH knockout mice): No antinociception
in vivo activity (FAAH): antinociceptive and anti-inflammatory activity
levels of anandamide in vivo (FAAH): increases
inhibition of P450 3A4 (P450 3A4): does not inhibit
hydrated (gem diol) state in solution [1]: do not adopt a hydrated (gem diol) state
inhibition of P450 2D6 (P450 2D6): does not inhibit
binding to vanilloid receptors (vanilloid receptors): does not bind
inhibition of P450 2C9 (P450 2C9): does not inhibit
inhibition of hERG [2]: does not inhibit
binding to CB2 (cannabinoid CB2 receptor): does not bind
binding to CB1 (cannabinoid CB1 receptor): does not bind

Structure (SMILES): O=C(c1ncc(-c2ccccn2)o1)C1COc2cc(OCc3ccccc3)ccc2C1 (stereo not drawn) [compound 46]
potency relative to the unsubstituted parent oxazoles ([3]; installation of the pyridine substituent at C5): roughly equipotent
fold less active than either 2 or 3 ([3]; relative to 2 or 3): 4 fold
fold loss in activity / fold less potent than 3 against FAAH [3]: 2- to 4 fold
total change in ee (loss of enantiopurity) [5]: −4.8%

Structure (SMILES): O=C(c1ncc(I)o1)C1COc2cc(Oc3ccccc3)ccc2C1 (stereo not drawn) [compound 54]
fold difference in potency between the two enantiomers ([3]; FAAH inhibition): 1.6 fold

The next lines start with results.

hydrate (gem diol) or hemiketal formation (Hemiketal / hydrate; CD3OD and 7% D2O–DMSO-d6): no detectable
Structure (SMILES): O=C(c1ncc(-c2ccccn2)o1)[C@H]1CCc2cc(Oc3ccccc3)ccc2C1 [compound 3, reference compound]

fold loss in activity / fold less potent than 3 against FAAH [3]: 8 fold
fold reduction in activity upon introduction of the C5-pyridine substituent (14 vs 16) ([3]; relative to 16): 2 fold
racemization within the first hour [4]: significant racemization
time to complete epimerization ([4]; continued exposure): ≤ 48 h
total change in ee (loss of enantiopurity) [5]: −4.4%
hydrate (gem diol) formation at 24 h (Hemiketal / hydrate): 25%
hydrate (gem diol) formation initially (Hemiketal / hydrate): no gem diol detected
hemiketal formation (Hemiketal / hydrate): 34%
Structure (SMILES): O=C(c1ncc(-c2ccccn2)o1)C1CCc2cc(Oc3ccccc3)ccc2O1 (stereo not drawn) [compound 14]
selectivity for FAAH over all other serine hydrolases [6]: > 200 fold

hydrate (gem diol) formation at 24 h (Hemiketal / hydrate): 27%
hydrate (gem diol) formation initially (Hemiketal / hydrate): no gem diol detected
hemiketal formation (Hemiketal / hydrate): 45%
Structure (SMILES): COC(=O)c1cccc(-c2cnc(C(=O)C3CCc4cc(Oc5ccccc5)ccc4O3)o2)n1 (stereo not drawn) [compound 15]

total change in ee (loss of enantiopurity) [5]: −6.8%
hydrate (gem diol) formation at 24 h (Hemiketal / hydrate): 13%
hydrate (gem diol) formation initially (Hemiketal / hydrate): no gem diol detected
hemiketal formation (Hemiketal / hydrate): 38%
Structure (SMILES): O=C(c1ncco1)C1CCc2cc(Oc3ccccc3)ccc2O1 (stereo not drawn) [compound 16]

fold loss in activity / fold less potent than 3 against FAAH [3]: 2- to 4 fold
total change in ee (loss of enantiopurity) [5]: −1.7%
Structure (SMILES): O=C(c1ncc(-c2ccccn2)o1)C1COc2cc(Oc3ccccc3)ccc2C1 (stereo not drawn) [compound 47]
selectivity for FAAH over all other serine hydrolases [6]: > 200 fold
